An excerpt weighted towards active compounds, which were near 3.1% of everything screened.
KCNK9 inh = blocks the human KCNK9 two-pore domain potassium channel; HEK293 KCNK9, FluxOR thallium flux fluorescence; hits give low values; hit rate 1.2% among 310,000; Q9NPC2; B-score at 10 µM;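 active means ratio B-score over 3 SD below the library mean, with starting fluorescence within 5 SD of its mean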;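 further: negative B-score means less thallium flux so channel inhibition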
KCNK3 inh = human KCNK3 channel inhibition, primary screen. O14649. CHO-KCNK3 thallium flux, FluxOR fluorescence; hits give low values. B-score at 10 µM. hit rate 0.84% among 340,000. AID 602410;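 active means B-score under library mean minus 4 SD, starting fluorescence ratio at most library mean plus 5 SD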;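 further: more negative B-score means stronger inhibition of thallium flux through KCNK3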
hERG rescue = hERG (human) protection from proarrhythmic block | activation (rescue from dofetilide block), less the hit threshold, % at 10 µM | hit rate 0.51% among 310,000 | Q12809 | CHO-hERG, FluxOR thallium flux, dofetilide IC70 present;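 active means activation above the mean of controls blocked by dofetilide plus 5 SD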;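 further: thallium influx through hERG after potassium depolarization seen as dye fluorescence rise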
KCNQ1 inh = blocks the human KCNQ1 potassium channel. P51787. CHO-K1 KCNQ1, FluxOR thallium flux fluorescence; hits give high values. B-score at 10 µM. hit rate 1.3% among 310,000;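 active means compounds whose thallium flux B-score, printed positive for inhibition, exceeds three library SD while starting fluorescence stays within three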;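 further: channel opened by potassium depolarization with thallium stimulus after 20 min compound exposure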
KCNQ1 pot = human KCNQ1 channel potentiation or activation | CHO-K1 KCNQ1, thallium flux FluxOR fluorescence; hits give high values | B-score at 10 µM | hit rate 0.35% among 310,000 | AID 2648;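 active means fluorescence ratio B-score, a plate-corrected score, at least three library SD, with initial intensity B-score within 5 SD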
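Medium – assay buffer, equal DMSO in all wells · Material – CHO-K1 cell line with stable KCNQ1 potassium channel expression · Signal – kinetic FluxOR thallium fluorescence, 10-s 1-Hz baseline, 110-s post-stimulus read · Compound – single concentration per compound, DMSO matched to controls · Schedule – 37 °C overnight plating, 90-min dark dye load, 20-min compound pretreatment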
KCNK9 inh conf = confirmation of human KCNK9 potassium channel inhibitors; hit rate 43% among 4,900; shares compounds with KCNK9 inh; AID 492992; HEK293 KCNK9 cells, FluxOR thallium flux fluorescence; inhibition, % at 10 µM;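 active means thallium signal inhibited by more than 5 SD of the compound-free buffer control wells, on both duplicate plates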;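 further: 0% = assay buffer control wells without compound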
Kir2-1 spec = selectivity of KCNK9 modulators against mouse Kir2.1 | shares compounds with KCNK9 inh | Kir2.1 cells, FluxOR thallium flux fluorescence | inhibition, % at 10 µM | hit rate 4% among 4,900 | AID 492993;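 active means thallium signal drop more than 5 SD beyond the mean of the no-compound control wells, seen in both duplicate plates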;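 further: signal is fluorescence rise after thallium addition divided by baseline fluorescence; plate controls were assay buffer only for no effect and full block by chlorpromazine control for full effect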
Target sequence (P35561 whole entry, looked up): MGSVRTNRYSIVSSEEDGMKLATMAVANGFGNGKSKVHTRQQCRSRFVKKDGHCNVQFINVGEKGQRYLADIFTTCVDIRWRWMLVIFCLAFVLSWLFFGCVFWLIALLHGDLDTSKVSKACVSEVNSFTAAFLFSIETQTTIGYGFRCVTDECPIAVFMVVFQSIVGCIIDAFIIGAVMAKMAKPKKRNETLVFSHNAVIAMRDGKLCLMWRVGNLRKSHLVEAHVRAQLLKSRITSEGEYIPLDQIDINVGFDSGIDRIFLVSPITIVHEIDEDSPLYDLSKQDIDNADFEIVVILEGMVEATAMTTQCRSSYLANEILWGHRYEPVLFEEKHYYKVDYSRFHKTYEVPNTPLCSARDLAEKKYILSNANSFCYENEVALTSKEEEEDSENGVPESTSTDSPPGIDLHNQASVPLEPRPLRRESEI
HEK293 Tl ctr = non-induced cell nonspecific activity of KCNK9 modulators | shares compounds with KCNK9 inh | non-induced KCNK9-HEK293, FluxOR thallium flux | inhibition, % at 10 µM | hit rate 40% among 4,900 | AID 492997;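 active means thallium signal drop beyond 5 SD of the untreated control mean, on both duplicate plates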;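 further: plate controls were buffer only IC0 wells for no effect and SID17386958 at its maximal inhibitory level for full effect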
KCNK3 inh conf = human KCNK3 channel inhibition, confirmation assay | hit rate 99% among 2,400 | CHO-KCNK3 thallium flux, FluxOR fluorescence; 0% buffer, 100% carvedilol maximal block | AID 651638 | shares compounds with KCNK3 inh | ratio percent of control, % at 10 µM;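 active means ratio percent of control, averaged over triplicates, above buffer control mean plus 5 SD, cut at about 64% in these data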;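 further: ratio is the fluorescence rise from min to max over baseline after thallium stimulus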
KCNK3 noninduced = activity in cells without induced KCNK3 expression. hit rate 40% among 2,400. AID 651747. non-induced KCNK3 parental cells, FluxOR thallium flux; hits give low values. thallium flux ratio (lower = more inhibition) at 10 µM. shares compounds with KCNK3 inh;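 active means thallium flux ratio, averaged over three wells, more than 5 SD below the buffer control mean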;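 further: host cells are CHO cells without KCNK3 induction; ratio is peak minus trough fluorescence over baseline then normalized to buffer controls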
The depositor's hits bear a star; i = inactive; / = no result shown.

SMILES	KCNK9 inh	KCNK3 inh	hERG rescue	KCNQ1 inh	KCNQ1 pot	KCNK9 inh conf	Kir2-1 spec	HEK293 Tl ctr	KCNK3 inh conf	KCNK3 noninduced
COc1cc(C(=O)OCC(=O)N2CCN(C(C)=O)CC2)ccc1OCC(C)C	i	i	-12	i	i	/	/	/	/	/
COc1ccc2c(COC(=O)c3cccc(S(=O)(=O)NCC(C)C)c3)cc(=O)oc2c1	-9.3*	-11*	-22	i	i	i	i	i	138*	0.14*
COc1cccc(NC(=O)COC(=O)C2C3CC4OC(=O)C2C4C3)c1 (stereo not given)	i	i	-6	i	i	/	/	/	/	/
CCCCOc1cccc(C(=O)NC(=S)Nc2cccc(C(F)(F)F)c2)c1	i	i	-5	i	i	i	i	i	/	/
CCOC(=O)c1c(C)[nH]c(N=Nc2cccc(C)c2)c1C	i	i	-11	i	i	/	/	/	/	/
CC(C)N(C(=S)Nc1cccc(C(F)(F)F)c1)C(C)c1ccccn1 (stereo not given)	-17*	-11*	-11	12*	i	77%*	i	44%*	133*	0.12*
CCN(Cc1ccccc1)C(c1cccc(C#N)c1)c1nnnn1C(C)(C)C (stereo not given)	-14*	-9.2*	-1	i	i	64%*	i	43%*	102*	i
O=C(/C=C/Nc1ccccc1Oc1ccccc1)c1ccco1	-17*	-13*	-12	i	i	47%*	i	37%*	122*	i
CCCc1cc(=O)[nH]c(SCC(=O)Nc2cccc(S(=O)(=O)N3CCOCC3)c2)n1	/	i	/	/	/	/	/	/	/	/
CSc1cccc(NC(=O)c2cccc3cccnc23)c1	-9.6*	-9.7*	-4	i	i	28%*	i	32%*	88*	i
CCC(C)Nc1nc(N)c([N+](=O)[O-])c(Nc2cc(OC)ccc2OC)n1 (stereo not given)	-9.7*	i	-14	i	i	40%*	i	i	136*	0.13*
CN(C)C(=O)CCC(=O)N1CCCC(N2CCN(c3cccc(C(F)(F)F)c3)CC2)C1 (stereo not given)	i	i	0	i	i	/	/	/	/	/
COc1cccc(NC(=O)C(NCCc2ccc(S(N)(=O)=O)cc2)c2ccccc2)c1 (stereo not given)	-9*	-8.7*	-12	i	i	38%*	i	31%*	106*	i
Cc1cc(C(=O)Nc2cc(C)n(Cc3ccc(Cl)cc3)n2)no1	i	i	-6	i	i	/	/	/	/	/
Cc1c(Cl)cccc1NC(=O)N1CCCN(c2nc(-c3ccccc3)ns2)CC1	i	i	-10	i	i	/	/	/	/	/
NC(=NC(=O)c1ccc(OC(F)(F)F)cc1)c1ccc(C(F)(F)F)cn1	i	i	-2	i	i	/	/	/	/	/
O=C(c1ccc(C(F)(F)F)cc1)C1CCCN(Cc2cccn2-c2ncccn2)C1 (stereo not given)	i	i	-16	i	i	i	i	i	/	/
CC(C)OCCCNC(=O)CCC(=O)NNc1nc2ccccc2c2nc(-c3ccccc3)nn12	i	i	-2	i	i	/	/	/	/	/
COc1cc2c(cc1OC)CN(C(=O)c1oc3ccccc3c1C)CC2	-9.9*	-10*	-6	i	i	34%*	i	33%*	100*	i
COc1ccc(-c2c([C@H]3[C@@H]4C=CCC[C@@]4(C)C(=O)N3Cc3ccccc3)ccc3ccccc23)cc1OC	i	i	-18	i	i	i	i	i	/	/
O=C(Cc1cccs1)Nc1cccc(-c2nnc(-c3ccco3)o2)c1	-9.3*	-10*	-1	i	i	i	i	26%*	115*	i
Cc1cc(C)c(S(=O)(=O)N2CCCCC2)c(C)c1N(C)S(=O)(=O)c1ccccc1	i	-8.8*	-5	i	i	i	i	i	97*	0.16*
CN(Cc1ccno1)Cc1cn(C)nc1-c1ccc(Oc2ccccc2)cc1	i	-10*	-18	i	i	/	/	/	91*	i
Cc1cccc(N2CCN(Cc3nc(-c4cccc(Cl)c4)oc3C)CC2)n1	i	i	-17	i	i	i	i	i	/	/
COc1ccc(C(=O)NC(=S)N2CCCCC2)cc1	i	i	-2	i	i	/	/	/	/	/
SMILES	KCNK9 inh	KCNK3 inh	hERG rescue	KCNQ1 inh	KCNQ1 pot	KCNK9 inh conf	Kir2-1 spec	HEK293 Tl ctr	KCNK3 inh conf	KCNK3 noninduced
CCOC(=O)c1ccc(Cn2c(-c3ccccc3)nnc2-c2ccccc2)o1	-13*	-9.3*	-6	i	i	56%*	i	40%*	115*	0.15*
CC(C(=O)NC1C=CS(=O)(=O)C1)N1C(=O)/C(=C/c2cccc(Cl)c2)SC1=S (stereo not given)	i	i	-7	i	i	i	i	i	/	/
CC(=O)/C(=N/Nc1ccc([N+](=O)[O-])cc1)N1CCCc2ccccc21	i	i	-1	i	i	/	/	/	/	/
CCOC1C(=O)NC(=O)N1Cc1ccccc1 (stereo not given)	i	-9.3*	-5	i	i	/	/	/	81*	i
Cc1ccsc1CN(C)CC(=O)Nc1ccc([N+](=O)[O-])cc1Cl	-21*	-9.5*	-11	i	i	64%*	i	48%*	135*	0.13*
S=C(NC1CCCCC1)N(CCc1nc2ccccc2[nH]1)C1CCCC1	i	-10*	-14	i	i	i	i	i	118*	0.13*
CSCc1cc(N(C)C)nc(SCc2ccc(Cl)c(Cl)c2)n1	-10*	i	0	i	i	72%*	i	58%*	104*	0.15*
CN(C1CCCCC1)S(=O)(=O)c1ccc2c(c1)c(=O)c(C(=O)NCCCN1CCCC1)cn2C	i	i	-3	i	i	/	/	/	/	/
COc1ccc(CC(=O)c2ccc(O)cc2O)cc1	i	i	-2	i	i	/	/	/	/	/
Cc1ccccc1C(=O)Oc1ccc(Cl)cc1C(=S)N1CCOCC1	-12*	-9.3*	-12	i	i	56%*	i	32%*	114*	0.16*
c1ccc(N2CCN(c3ncnc4sc5c(c34)CCC5)CC2)cc1	-15*	i	-6	i	i	46%*	i	44%*	119*	0.15*
CCCCCOC(=O)c1ccc(OC(=O)c2cncc(Br)c2)cc1	i	i	-3	i	i	/	/	/	/	/

Assay outcomes (PubChem)
